Test results reported in ChEMBL document CHEMBL1156767, “Indol-3-ylcycloalkyl ketones: effects of N1 substituted indole side chain variations on CB(2) cannabinoid receptor activity” (J Med Chem, 2010).

How the values were obtained:
Cannabinoid receptor 1 [1] = molecular target: T1, Cannabinoid receptor 1 (Homo sapiens, UniProt P21554); test: Agonist activity at human recombinant CB1 receptor expressed in CHO cells assessed as inhibition of forskolin-induced cAMP production; assay type: functional, cell-based
T1 sequence (P21554 whole entry): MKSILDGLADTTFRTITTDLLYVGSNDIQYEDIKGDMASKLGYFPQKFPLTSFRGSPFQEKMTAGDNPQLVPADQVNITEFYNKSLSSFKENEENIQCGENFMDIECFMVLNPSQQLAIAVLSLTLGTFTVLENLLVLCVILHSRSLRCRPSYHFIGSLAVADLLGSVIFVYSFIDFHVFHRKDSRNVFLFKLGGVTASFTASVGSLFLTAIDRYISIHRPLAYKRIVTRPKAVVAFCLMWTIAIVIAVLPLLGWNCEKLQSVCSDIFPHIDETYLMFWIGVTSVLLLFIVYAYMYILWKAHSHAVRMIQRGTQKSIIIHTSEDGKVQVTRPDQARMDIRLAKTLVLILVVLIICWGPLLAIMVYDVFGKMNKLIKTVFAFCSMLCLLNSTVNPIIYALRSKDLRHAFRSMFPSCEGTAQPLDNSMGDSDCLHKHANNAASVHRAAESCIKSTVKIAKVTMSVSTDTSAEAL

Cannabinoid receptor 2 [2] = molecular target: T2, Cannabinoid receptor 2 (Homo sapiens, UniProt P34972); test: Agonist activity at human recombinant CB2 receptor expressed in HEK293 cells assessed as inhibition of forskolin-induced cAMP production relative to CP-55940; assay type: functional, cell-based; set-up: scale not given: the % may be the effect or the level left
T2 sequence (P34972 whole entry): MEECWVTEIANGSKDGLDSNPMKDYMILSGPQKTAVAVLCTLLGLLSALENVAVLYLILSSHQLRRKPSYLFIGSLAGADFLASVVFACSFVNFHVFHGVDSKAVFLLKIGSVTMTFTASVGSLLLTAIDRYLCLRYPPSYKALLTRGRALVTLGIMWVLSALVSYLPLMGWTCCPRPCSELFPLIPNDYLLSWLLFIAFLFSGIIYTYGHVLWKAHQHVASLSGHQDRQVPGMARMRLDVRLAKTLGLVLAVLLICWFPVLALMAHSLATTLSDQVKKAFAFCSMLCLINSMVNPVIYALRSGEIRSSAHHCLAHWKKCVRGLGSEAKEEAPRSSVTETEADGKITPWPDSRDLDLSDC
Method in brief: (§1)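 Cyclase assay on cell suspensions (HitHunter cAMP kit): varying test ligand concentrations or CP-55,940 positive control incubated 20 min at 37 °C with a fixed forskolin concentration (lower for rat CB2 than for human CB2 and rat CB1) in D-PBS with 0.01% BSA. Lysis buffer was then added and luminescence read. Response is given as percent of the CP-55,940 response.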

Cannabinoid receptor 2 [3] = molecular target: T2, Cannabinoid receptor 2; test: Agonist activity at human recombinant CB2 receptor expressed in HEK293 cells coexpressing Galphaq/o5 assessed as calcium mobilization by FLIPR assay relative to CP-55940; assay type: functional, cell-based
Method in brief: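 HEK cells stably coexpressing human CB2 and chimeric Gαq/o5 were seeded at 75 000 cells/well the day before and loaded with no-wash calcium dye. […] Mean ± SEM, ≥3 experiments in duplicate.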

[4] = molecular target: T3, Cannabinoid receptor 2 (Rattus norvegicus) (UniProt Q9QZN9); test: Agonist activity at rat CB2 receptor assessed as inhibition of forskolin-induced cAMP production by cell based assay relative to CP-55940; assay type: functional; set-up: concentration or dose not given beside the values; method in brief: as §1
T3 sequence (whole entry): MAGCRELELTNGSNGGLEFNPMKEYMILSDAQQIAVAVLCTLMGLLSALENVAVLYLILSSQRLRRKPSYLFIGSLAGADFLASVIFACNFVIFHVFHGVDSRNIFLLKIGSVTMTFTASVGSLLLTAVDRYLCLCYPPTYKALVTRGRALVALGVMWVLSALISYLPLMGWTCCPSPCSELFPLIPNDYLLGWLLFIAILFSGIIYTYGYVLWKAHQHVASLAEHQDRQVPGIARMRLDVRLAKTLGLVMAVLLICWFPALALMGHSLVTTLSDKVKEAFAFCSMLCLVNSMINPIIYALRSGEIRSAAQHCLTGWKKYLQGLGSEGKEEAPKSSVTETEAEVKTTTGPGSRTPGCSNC

Cannabinoid receptor 1 [5] = molecular target: T1, Cannabinoid receptor 1; test: Displacement of [3H]CP-55940 from human recombinant CB1 receptor expressed in CHO cells; assay type: cell-based
Cannabinoid receptor 2 [6] = molecular target: T2, Cannabinoid receptor 2; test: Agonist activity at human recombinant CB2 receptor expressed in HEK293 cells coexpressing Galphaq/o5 assessed as calcium mobilization by FLIPR assay; assay type: functional, cell-based
Method in brief: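 HEK cells stably coexpressing human CB2 and chimeric Gαq/o5 were seeded at 75 000 cells/well the day before and loaded with no-wash calcium dye. Mean ± SEM, ≥3 experiments in duplicate.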

Cannabinoid receptor 2 [7] = molecular target: T2, Cannabinoid receptor 2; test: Displacement of [3H]CP-55940 from human recombinant CB2 receptor expressed in HEK293 cells; assay type: cell-based
Cannabinoid receptor 2 [8] = molecular target: T2, Cannabinoid receptor 2; test: Agonist activity at human recombinant CB2 receptor expressed in HEK293 cells assessed as inhibition of forskolin-induced cAMP production; assay type: functional, cell-based
Cannabinoid receptor 2 [9] = molecular target: T4, Cannabinoid receptor 2 (Rattus norvegicus, UniProt Q9QZN9); test: Agonist activity at rat CB2 receptor assessed as inhibition of forskolin-induced cAMP production by cell based assay; assay type: functional
T4 sequence (Q9QZN9 whole entry): T3 sequence (whole entry)

Homo sapiens = organism: Homo sapiens; test: Selectivity ratio of Ki for human recombinant CB1 receptor to Ki for human recombinant CB2 receptor
Method in brief: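 Membranes were from HEK cells stably expressing human CB2 and CHO cells stably expressing human CB1. Competition was run against 0.5 nM [3H]CP-55,940 in 50 mM Tris-HCl pH 7.4, 2.5 mM EDTA, 5 mM MgCl2, 0.05% fatty-acid-free BSA, for 90 min at 30 °C, then filtered. Nonspecific binding was set with 10 μM unlabeled CP-55,940. Ki came from one-site fits. Mean ± SEM, ≥3 experiments in duplicate.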

[10] = molecular target: Cannabinoid receptor 1 (Rattus norvegicus) (UniProt P20272); test: Agonist activity at rat CB1 receptor assessed as inhibition of forskolin-induced cAMP production by cell based assay relative to CP-55940; assay type: functional; set-up: scale not given: the % may be the effect or the level left; method in brief: as §1
Cannabinoid receptor 1 (Rattus norvegicus), sequence (P20272 whole entry): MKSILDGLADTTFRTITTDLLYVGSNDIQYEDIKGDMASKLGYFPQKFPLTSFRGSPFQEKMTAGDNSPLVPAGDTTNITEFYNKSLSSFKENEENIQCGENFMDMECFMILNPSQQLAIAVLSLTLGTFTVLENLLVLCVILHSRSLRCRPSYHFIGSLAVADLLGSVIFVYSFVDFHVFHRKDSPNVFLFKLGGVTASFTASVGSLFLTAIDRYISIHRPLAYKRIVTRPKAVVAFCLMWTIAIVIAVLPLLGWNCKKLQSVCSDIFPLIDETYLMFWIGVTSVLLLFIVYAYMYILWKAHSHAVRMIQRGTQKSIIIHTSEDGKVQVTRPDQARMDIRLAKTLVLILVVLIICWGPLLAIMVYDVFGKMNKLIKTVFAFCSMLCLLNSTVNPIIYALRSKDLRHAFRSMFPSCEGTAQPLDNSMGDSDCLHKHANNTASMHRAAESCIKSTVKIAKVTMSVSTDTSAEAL

Cannabinoid receptor 1 [11] = molecular target: Cannabinoid receptor 1 (Rattus norvegicus, UniProt P20272); test: Agonist activity at rat CB1 receptor assessed as inhibition of forskolin-induced cAMP production by cell based assay; assay type: functional
Cannabinoid receptor 1 (Rattus norvegicus, UniProt P20272), sequence (P20272 whole entry): as above

SMILES	EC50 (Cannabinoid receptor 1 [1]) [nM]	Activity (Cannabinoid receptor 2 [2]) [%]	Activity (Cannabinoid receptor 2 [3]) [%]	Activity [4] [%]	Ki (Cannabinoid receptor 1 [5]; read-out: Ki) [nM]	EC50 (Cannabinoid receptor 2 [6]) [nM]	Ki (Cannabinoid receptor 2 [7]; read-out: Ki) [nM]	EC50 (Cannabinoid receptor 2 [8]) [nM]	EC50 (Cannabinoid receptor 2 [9]) [nM]	Ratio Ki (Homo sapiens)	Activity [10] [%]	EC50 (Cannabinoid receptor 1 [11]) [nM]	Ki (Cannabinoid receptor 1 [5]; read-out: pKi (converted)) [nM]	Ki (Cannabinoid receptor 2 [7]; read-out: pKi (converted)) [nM]
CC1(C)C(C(=O)c2cn(CCN3CCOC3=O)c3ccccc23)C1(C)C	3590	114	81	99	350	2	0.18	0.97	0.07	1940				
CC1(C)C(C(=O)c2cn(CC3CCOCC3)c3ccccc23)C1(C)C		103		93				2.7	0.17		91			
O=C(c1cn(CCN2CCOCC2)c2ccccc12)C1CCCCC1			44		1630	86	138			12				
CC1(C)C(C(=O)c2cn(CCN3CCOCC3)c3ccccc23)C1(C)C		78		70		16	4.6	0.52	1.6		97	248		
Cc1ncsc1CCn1cc(C(=O)C2C(C)(C)C2(C)C)c2ccccc21			49		2000	49	18			111				
CC1(C)C(C(=O)c2cn(CCN3CCCC3)c3ccccc23)C1(C)C			84		> 10000	70	5.8			> 1720				
CCCCn1cc(C(=O)C2C(C)(C)C2(C)C)c2ccccc21			102		91	5	2			46				
CC(=O)CCCCn1cc(C(=O)C2C(C)(C)C2(C)C)c2ccccc21			89		380	6	0.99			384				
Cc1c(C(=O)c2cccc3ccccc23)c2cccc3c2n1[C@H](CN1CCOCC1)CO3				46							108			
O=C(c1cn(CCN2CCOCC2)c2ccccc12)[C@@H]1CC12CCCCC2			50		3060	42	35			87				
CC1(C)C(C(=O)c2cn(CCCCO)c3ccccc23)C1(C)C	1880	100	105	104	> 5600	8	2.2	2.1	4.4	> 2500	113	2080	> 5620	
CC1(C(=O)c2cn(CC3CCOCC3)c3ccccc23)CC1(Cl)Cl (centres undefined)			32		3360	782	181			19				
CC1(C)C(C(=O)c2cn(CCN3C(=O)CCC3=O)c3ccccc23)C1(C)C			34		> 10000	77	170			> 59				
CC1(C)C(C(=O)c2cn(CCc3ccccn3)c3ccccc23)C1(C)C			59		1900	542	68			28				
CC1(C)C(C(=O)c2cn(Cc3cccnc3)c3ccccc23)C1(C)C			103		2030	75	30			68				
CC1(C)C(C(=O)c2cn(CCC3CCOCC3)c3ccccc23)C1(C)C			90		92	15	2.8			33				
CC1(C)C(C(=O)c2cn(CC3CCOC3)c3ccccc23)C1(C)C (centres undefined)			102		630	6	0.14			4500				0.49
O=C(c1cn(CCN2CCOCC2)c2ccccc12)C1CCCCCC1			48		362	31	11			33				
CN(C)CCn1cc(C(=O)C2C(C)(C)C2(C)C)c2ccccc21			105		> 10000	35	1.9			> 5260				
O=C(c1cn(CC2CCOCC2)c2ccccc12)C12CC3CC(CC1C3)C2			93		73	7	2.1			35				
COC(=O)CCn1cc(C(=O)C2C(C)(C)C2(C)C)c2ccccc21			109		1830	17	2.9			631				
CC1(C)C(C(=O)c2cn(CCn3cccc3)c3ccccc23)C1(C)C			97		310	54	1.8			172				
CC1(C)C(C(=O)c2cn(CC3OCCO3)c3ccccc23)C1(C)C			133		280	7	1			280				
O=C(c1cn(CCN2CCOCC2)c2ccccc12)C12CC3CC(CC1C3)C2			66		> 10000	68	23			> 435				
CCCCCn1cc(C(=O)C2C(C)(C)C2(C)C)c2ccccc21			93		150	29	1.8			83				
O=C(c1cn(CC2CCOCC2)c2ccccc12)C12CC3CC(CC(C3)O1)C2			97		538	8	5.9			91				
CC1(C)C(C(=O)c2cn(CCc3ccsc3)c3ccccc23)C1(C)C			108		148	70	1.8			82				
O=C(c1cn(CC2CCOCC2)c2ccccc12)[C@@H]1CC12CCCCC2			86		62	14	2.6			24				
